This passage reports IC50, degraded and Activity results from ChEMBL document CHEMBL4257471, “Orthoester functionalized N-guanidino derivatives of 1,5-dideoxy-1,5-imino-d-xylitol as pH-responsive inhibitors of β-glucocerebrosidase” (Medchemcomm, 2017).

Data set [1] deals with T1, Beta-galactosidase (Bos taurus, UniProt Q58D55).
T1 sequence (Q58D55 whole entry): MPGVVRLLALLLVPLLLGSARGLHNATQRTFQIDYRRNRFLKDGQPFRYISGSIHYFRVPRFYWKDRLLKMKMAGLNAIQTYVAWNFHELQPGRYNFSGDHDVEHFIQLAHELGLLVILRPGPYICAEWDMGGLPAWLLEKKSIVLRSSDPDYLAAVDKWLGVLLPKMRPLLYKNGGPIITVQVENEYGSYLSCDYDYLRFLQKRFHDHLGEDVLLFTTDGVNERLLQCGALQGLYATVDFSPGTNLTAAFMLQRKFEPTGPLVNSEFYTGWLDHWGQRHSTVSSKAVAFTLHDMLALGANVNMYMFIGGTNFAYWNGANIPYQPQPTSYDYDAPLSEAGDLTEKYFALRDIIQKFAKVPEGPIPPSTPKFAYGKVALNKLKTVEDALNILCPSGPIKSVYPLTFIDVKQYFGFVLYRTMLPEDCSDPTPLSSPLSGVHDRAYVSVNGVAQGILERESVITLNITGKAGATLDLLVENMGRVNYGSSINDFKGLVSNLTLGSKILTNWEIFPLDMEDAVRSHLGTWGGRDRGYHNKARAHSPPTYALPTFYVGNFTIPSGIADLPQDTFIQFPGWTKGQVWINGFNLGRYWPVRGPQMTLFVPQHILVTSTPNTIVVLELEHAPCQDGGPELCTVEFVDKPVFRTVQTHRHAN
Nature of the data set: Inhibition of bovine liver beta-galactosidase pre-incubated for 5 mins followed by p-nitrophenyl-beta-D-galactopyranoside substrate addition and measured after 30 mins by spectrophotometric assay. A digest of the protocol:
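Enzyme at 0.05 U mL⁻¹; p-nitrophenyl-β-D-galactopyranoside substrate, 0.7 mM final, in 100 mM sodium phosphate buffer, pH 7.2. IC50 values in μM from triple independent duplicate analysis.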

For data set [2], the target named is Alpha-galactosidase (Coffea arabica, UniProt Q42656). The data set can be described thus: Inhibition of green coffee beans alpha-galactosidase pre-incubated for 5 mins followed by p-nitrophenyl-alpha-D-galactopyranoside substrate addition and measured after 30 mins by spectrophotometric assay. A digest of the protocol:
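Enzyme at 0.05 U mL⁻¹ with p-nitrophenyl-α-D-galactopyranoside, 0.7 mM final, in sodium phosphate buffer (100 mM, pH 6.8). IC50 values in μM are averages of triple independent duplicate runs.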

The target in data set [3] is T2, Galactocerebrosidase (Homo sapiens, UniProt P54803).
T2 sequence (P54803 whole entry): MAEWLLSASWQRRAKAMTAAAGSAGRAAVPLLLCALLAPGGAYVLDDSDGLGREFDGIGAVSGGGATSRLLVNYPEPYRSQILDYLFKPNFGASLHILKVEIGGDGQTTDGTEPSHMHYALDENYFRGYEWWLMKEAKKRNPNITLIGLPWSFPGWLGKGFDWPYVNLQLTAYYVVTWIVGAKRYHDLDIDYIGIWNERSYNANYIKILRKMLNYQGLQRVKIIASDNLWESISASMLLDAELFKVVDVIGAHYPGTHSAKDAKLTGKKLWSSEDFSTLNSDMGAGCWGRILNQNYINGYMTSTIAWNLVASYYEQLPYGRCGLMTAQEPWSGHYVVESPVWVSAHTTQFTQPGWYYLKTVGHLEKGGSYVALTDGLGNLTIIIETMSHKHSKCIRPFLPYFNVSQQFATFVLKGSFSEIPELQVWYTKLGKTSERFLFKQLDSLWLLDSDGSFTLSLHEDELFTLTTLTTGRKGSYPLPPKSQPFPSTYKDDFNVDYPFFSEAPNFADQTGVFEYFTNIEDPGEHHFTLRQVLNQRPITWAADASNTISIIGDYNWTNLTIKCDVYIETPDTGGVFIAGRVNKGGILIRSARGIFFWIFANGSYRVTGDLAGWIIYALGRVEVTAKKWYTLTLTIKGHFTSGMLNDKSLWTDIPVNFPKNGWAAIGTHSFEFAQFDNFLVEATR
The data set can be described thus: Inhibition of recombinant human GALC at pH 5.2 pre-incubated for 10 mins followed by 4-methylumbelliferyl-beta-D-galactopyranoside substrate addition and measured after 20 mins by fluorescence assay. A digest of the protocol:
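Human recombinant enzyme assayed with 4-methylumbelliferyl-β-D-galactopyranoside substrate. IC50 values in μM, averaged from triple independent duplicate analysis.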

The nature of data set [4]: Inhibition of Penicillium decumbens naringinase pre-incubated for 5 mins followed by p-nitrophenyl-beta-D-glucopyranoside substrate addition and measured after 30 mins by spectrophotometric assay. A digest of the protocol:
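Enzyme at 0.06 U mL⁻¹; substrate p-nitrophenyl-β-D-glucopyranoside at 0.7 mM final in 100 mM sodium acetate buffer, pH 5.0. IC50 values in μM, averaged from triple independent duplicate runs.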

Data set [5] is described as follows: Inhibition of yeast alpha-glucosidase pre-incubated for 5 mins followed by p-nitrophenyl-alpha-D-glucopyranoside substrate addition and measured after 30 mins by spectrophotometric assay. The arrangement: species or system Saccharomyces cerevisiae. A digest of the protocol: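 Enzyme at 0.05 U mL⁻¹; p-nitrophenyl-α-D-glucopyranoside substrate at 0.7 mM final in 100 mM sodium phosphate, pH 7.2. IC50 values in μM averaged from triple independent duplicate analysis.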

A short description of data set [6]: Inhibition of almond beta-glucosidase pre-incubated for 5 mins followed by p-nitrophenyl-beta-D-glucopyranoside substrate addition and measured after 30 mins by spectrophotometric assay. The arrangement: species or system Prunus dulcis. An outline of the steps:
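Enzyme at 0.05 U mL⁻¹ with p-nitrophenyl-β-D-glucopyranoside, 0.7 mM final, in 100 mM sodium acetate, pH 5.0. IC50 values in μM are means of triple independent duplicate analyses.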

Data set [7] has as its target T3, Lysosomal acid glucosylceramidase (Homo sapiens, UniProt P04062).
T3 sequence (P04062 whole entry): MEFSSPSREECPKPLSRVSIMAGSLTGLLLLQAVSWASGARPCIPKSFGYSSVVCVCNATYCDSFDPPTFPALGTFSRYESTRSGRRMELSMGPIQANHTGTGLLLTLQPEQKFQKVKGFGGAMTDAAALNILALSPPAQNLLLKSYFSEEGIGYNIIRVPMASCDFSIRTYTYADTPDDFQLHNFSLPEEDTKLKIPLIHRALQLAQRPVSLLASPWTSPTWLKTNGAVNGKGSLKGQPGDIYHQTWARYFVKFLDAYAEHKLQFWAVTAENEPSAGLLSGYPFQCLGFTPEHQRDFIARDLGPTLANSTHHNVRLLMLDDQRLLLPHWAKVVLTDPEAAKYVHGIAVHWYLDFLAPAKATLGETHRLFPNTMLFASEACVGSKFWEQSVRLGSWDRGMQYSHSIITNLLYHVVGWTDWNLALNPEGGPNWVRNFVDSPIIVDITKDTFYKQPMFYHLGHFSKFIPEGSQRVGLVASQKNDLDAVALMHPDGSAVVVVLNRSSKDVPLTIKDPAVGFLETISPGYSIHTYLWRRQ
Nature of the data set: Inhibition of recombinant human GBA pre-incubated for 30 mins followed by 4-methylumbelliferyl-beta-D-glucopyranoside substrate addition and measured after 10 mins using compound incubated at pH 7 buffer for 24 hrs prior to test by fluorescence assay.

Data set [8] in a line: Drug degradation in aqueous solution at room temperature after 6 days. It is filed as physicochemical. To be noted: read-out: Drug degradation.
Data set [9] relates to T4, Lysosomal acid glucosylceramidase (Homo sapiens), P04062 [N409S].
T4 sequence (whole entry): T3 sequence (P04062 whole entry) with N409S
Nature of the data set: Chaperone activity at GBA N370S mutant in Gaucher disease patient-derived fibroblasts assessed as restoration of enzyme activity at 1 to 10000 nM after 4 days by 4-methylumbelliferyl-beta-D-glucopyranoside substrate based fluorescence assay.

In data set [10] the target is T3, Lysosomal acid glucosylceramidase. The data set can be described thus: Inhibition of recombinant human GBA pre-incubated for 30 mins followed by 4-methylumbelliferyl-beta-D-glucopyranoside substrate addition and measured after 10 mins using compound incubated at pH 5.2 for 24 hrs prior to test by fluorescence assay.
For data set [11], the system named is T5, Lysosomal acid glucosylceramidase (Homo sapiens), P04062 [L483P].
T5 sequence (whole entry): T3 sequence (P04062 whole entry) with L483P
Nature of the data set: Chaperone activity at GBA L444P mutant in Gaucher disease patient-derived fibroblasts assessed as restoration of enzyme activity at 1 to 10000 nM after 4 days by 4-methylumbelliferyl-beta-D-glucopyranoside substrate based fluorescence assay.

Numbering of substitutions follows the chain as printed. Activity calls are given as the source filed them. The rule behind the calls is not given here. A value given as a limit tells only on which side of the number the result lay.

Sequence of Alpha-galactosidase (Q42656 whole entry): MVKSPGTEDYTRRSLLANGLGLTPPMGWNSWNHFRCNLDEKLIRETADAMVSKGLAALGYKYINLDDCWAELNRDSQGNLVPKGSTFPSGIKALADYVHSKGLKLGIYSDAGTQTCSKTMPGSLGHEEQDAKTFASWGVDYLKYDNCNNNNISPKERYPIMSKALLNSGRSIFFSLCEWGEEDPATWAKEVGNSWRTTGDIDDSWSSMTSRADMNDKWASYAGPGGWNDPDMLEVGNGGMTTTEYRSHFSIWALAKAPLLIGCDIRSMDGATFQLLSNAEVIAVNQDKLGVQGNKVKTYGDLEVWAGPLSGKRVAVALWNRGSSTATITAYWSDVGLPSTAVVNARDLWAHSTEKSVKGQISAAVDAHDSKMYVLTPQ

As to `CCCCCCCCCN1C[C@H](O)[C@@H](O)[C@H](O)[C@H]1CO`, the IC50 in data set [1] is over 30 µM; in data set [2] it was over 30 µM; in data set [3], over 30 µM; in data set [4], 0.085 µM; in data set [5] it was over 30 µM; in data set [6], over 30 µM.
With `CCCCOC1OCC(CNC(=N)N2C[C@@H](O)[C@H](O)[C@@H](O)C2)O1` (stereo partly drawn), the IC50 in [1] was over 30 µM; in [7], 2.56 µM; in [2], over 30 µM; in data set [3], over 30 µM; in [4], over 30 µM; in data set [5] it was over 30 µM. The IC50 in data set [6] is 19.2 µM; in [10], over 30 µM. Further, in data set [8], the degraded at 144 h was under 3%. Moreover, the outcome in [9] was Active.
Consider `CCCCCCCCOC1OCC(CNC(=N)N2C[C@@H](O)[C@H](O)[C@@H](O)C2)O1` (stereo partly drawn), for which the IC50 is over 30 µM in data set [1]; 0.025 µM in data set [7]; over 30 µM in data set [2]; over 30 µM in data set [3]; over 30 µM in data set [4]; over 30 µM in data set [5]. Moreover, the results for the IC50 in [6] and in data set [10] were 14.6 µM and over 30 µM, respectively. Further, the degraded at 144 h in data set [8] was under 3%. In addition, in [9], the result was Active. Further, in data set [11], the result was inactive.
As for `OC[C@H]1CNC[C@@H](O)[C@@H]1O`, in [9], the outcome was Active.
